≈ marks a conversion by molar mass, not a printed value. Calls of active or inactive are those of the source. The calls are words filed in the database; no cut-off is given here.
Experiments:
Staphylococcus aureus [1] = assay: Antimicrobial activity against Staphylococcus aureus KCTC 1621 incubated for 18 to 20 hrs by broth microdilution assay; assay type: functional; conditions: read-out: MIC100
How it was run: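 Broth microdilution in 1% peptone. Inoculum was 2 × 10⁶ CFU/mL mixed 1:1 with serial 2-fold peptide dilutions and incubated 18–20 h at 37 °C. Growth was read as absorbance at 600 nm; MIC is the lowest peptide concentration giving 100% growth inhibition.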

Pseudomonas aeruginosa [2] = assay: Potency index, ratio of LL-37 MIC100 to compound MIC100 for Pseudomonas aeruginosa KCTC 1637; assay type: functional
[3] = Therapeutic index, ratio of MHC for sheep RBC to MIC for Staphylococcus epidermidis KCTC 1917
NIH3T3 = assay: Cytotoxicity against mouse NIH/3T3 cells up to 64 ug/mL after 2 days by MTT assay; assay type: cell-based; conditions: nih3t3, 48 h
How it was run: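 Cells in DMEM with 10% FBS seeded at 2×10^4 cells/well and incubated 24 h at 37 °C, 5% CO₂. Serial 2-fold peptide dilutions were added for 2 days, then MTT for 4 h. Formazan was dissolved in 20% SDS/0.01 M HCl and read at 570 nm. Survival is expressed as a percentage of untreated cells.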

Staphylococcus aureus [4] = assay: Antibacterial activity against methicillin resistant Staphylococcus aureus CCARM 3089 after 18 to 20 hrs by broth microdilution assay; assay type: functional; conditions: read-out: MIC100
How it was run: (§1)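 Broth microdilution in 1% peptone: bacteria at 2 × 10⁶ CFU/mL mixed 1:1 with serial 2-fold peptide dilutions, 18-20 h at 37 °C; growth read as absorbance at 600 nm. MIC taken as lowest concentration giving 100% growth inhibition.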

Staphylococcus aureus [5] = assay: Antibacterial activity against methicillin resistant Staphylococcus aureus CCARM 3090 after 18 to 20 hrs by broth microdilution assay; assay type: functional; conditions: read-out: MIC100; how it was run: as §1
Staphylococcus aureus [6] = assay: Antibacterial activity against methicillin resistant Staphylococcus aureus CCARM 3095 after 18 to 20 hrs by broth microdilution assay; assay type: functional; conditions: read-out: MIC100; how it was run: as §1
Pseudomonas aeruginosa [7] = assay: Antibacterial activity against multidrug-resistant Pseudomonas aeruginosa CCARM 2109 after 18 to 20 hrs by broth microdilution assay; assay type: functional; conditions: read-out: MIC100; how it was run: as §1
Enterococcus faecium [8] = assay: Antibacterial activity against vancomycin-resistant Enterococcus faecium ATCC 51559 after 18 to 20 hrs by broth microdilution assay; assay type: functional; conditions: read-out: MIC100; how it was run: as §1
Enterococcus faecium [9] = assay: Potency index, ratio of melittin MIC100 to compound MIC100 for vancomycin-resistant Enterococcus faecium ATCC 51559; assay type: functional
Escherichia coli [10] = assay: Antimicrobial activity against Escherichia coli KCTC 1682 in presence of NaCl; assay type: functional
How it was run: (§2)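 MIC in LB medium with added 150 mM NaCl, 1 mM MgCl₂ or 2.5 mM CaCl₂. Inoculum of 2 × 10⁶ CFU/mL with peptide. Otherwise as the broth microdilution MIC assay; MIC is the lowest concentration giving 100% growth inhibition.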

Escherichia coli [11] = assay: Antimicrobial activity against Escherichia coli KCTC 1682 in presence of MgCl2; assay type: functional; how it was run: as §2
Escherichia coli [12] = assay: Antimicrobial activity against Escherichia coli KCTC 1682 in presence of CaCl2; assay type: functional; how it was run: as §2
Staphylococcus aureus [13] = assay: Antimicrobial activity against Staphylococcus aureus KCTC 1621 in presence of CaCl2; assay type: functional
How it was run: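 MIC by microdilution with 2 × 10⁶ CFU/ml S. aureus KCTC 1621 in LB medium supplemented with physiological salt: 150 mM NaCl, 1 mM MgCl₂ or 2.5 mM CaCl₂; growth inhibition endpoint as in the standard MIC assay.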

Escherichia coli [14] = assay: Induction of inner membrane permeabilisation in Escherichia coli ML-35 assessed as ONPG hydrolysis up to 30 ug/ml by beta-galactosidase enzyme coupled spectrophotometric analysis; assay type: functional
How it was run: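 E. coli ML-35 (constitutive cytoplasmic β-galactosidase, lactose permease-deficient) washed and resuspended to OD600 0.5 in 10 mM sodium phosphate pH 7.4, 100 mM NaCl, with 1.5 mM ONPG. o-Nitrophenol release tracked spectrophotometrically over time after peptide addition at various concentrations.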

Staphylococcus aureus [15] = assay: Induction of cytoplasmic membrane depolarization in Staphylococcus aureus KCTC 1621 assessed as loss of membrane potential after 1 hr by DiSC3(5) dye based fluorescence assay; assay type: functional
RAW264.7 [16] = assay: Antiinflammatory activity in mouse RAW264.7 cells assessed as inhibition of LPS-induced TNF-alpha production at 32 ug/mL preincubated with cells followed by LPS addition measured after 6 hrs by ELISA; assay type: functional
How it was run: (§3)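 RAW264.7 cells seeded at 5 × 10⁴ cells/well, left overnight, then given peptide at 37 °C. Unbound peptide was washed off with PBS (five washes) before LPS (20 ng/mL) was added for 6 h at 37 °C. TNF-α in the samples was measured by mouse ELISA. Mean ± SEM of technical triplicates, one-way ANOVA with Bonferroni post-test.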

RAW264.7 [17] = assay: Antiinflammatory activity in mouse RAW264.7 cells assessed as inhibition of LPS-induced nitric oxide production at 16 ug/mL after 24 hrs by Griess method; assay type: functional; conditions: RAW264.7, 24 h
How it was run: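 RAW264.7 macrophages (5×10^5 cells/mL) stimulated with LPS (20 ng/mL), with or without peptide, for 24 h. Supernatants were mixed 1:1 with Griess reagent (1% sulfanilamide, 0.1% naphthylethylenediamine, 2% phosphoric acid) for 10 min at room temperature, read at 540 nm, and quantified against an NaNO₂ standard curve. Mean ± SEM of technical triplicates, ANOVA with Bonferroni post-test.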

RAW264.7 [18] = assay: Antiinflammatory activity in mouse RAW264.7 cells assessed as inhibition of LPS-induced TNFalpha mRNA expression at 16 ug/mL after 3 hrs by RT-PCR method; assay type: functional, cell-based
How it was run: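 RAW264.7 cells plated at 5×10^5 cells/well and cultured overnight. They were stimulated with 20 ng/mL LPS, with or without peptide, in DMEM with 10% bovine serum, for 3 h (TNF-α) or 6 h (iNOS). Total RNA was reverse-transcribed with oligo(dT)15 primers and amplified for 30 cycles (annealing 55 °C). mRNA was analysed by PCR.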

Staphylococcus aureus [19] = assay: Potency index, ratio of melittin MIC100 to compound MIC100 for methicillin resistant Staphylococcus aureus CCARM 3089; assay type: functional
Staphylococcus aureus [20] = assay: Potency index, ratio of melittin MIC100 to compound MIC100 for methicillin resistant Staphylococcus aureus CCARM 3090; assay type: functional
Escherichia coli [21] = assay: Antimicrobial activity against Escherichia coli KCTC 1682 using 4 hrs trypsin incubated compound measured after overnight incubation by radial diffusion assay; assay type: functional
How it was run: (§4)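 Radial diffusion: mid-log cells (2×10^6 CFU/ml in LB) in 0.7% agarose. Peptide stock (10 mg/mL) added to trypsin in PBS (0.2 µg/mL), 4 h at 37 °C, stopped by liquid-nitrogen freezing; 10 µL on paper discs on the plates, overnight at 37 °C. Clearance-zone diameters measured.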

Staphylococcus aureus [22] = assay: Antimicrobial activity against Staphylococcus aureus KCTC 1621 using 4 hrs trypsin incubated compound measured after overnight incubation by radial diffusion assay; assay type: functional; how it was run: as §4
RAW264.7 [23] = assay: Antiinflammatory activity in mouse RAW264.7 cells assessed as inhibition of LPS-induced TNF-alpha production preincubated with cells followed by LPS addition measured after 6 hrs by ELISA; assay type: functional, cell-based; how it was run: as §3
[24] = Therapeutic index, ratio of MHC for sheep RBC to geometric mean of MICs for four bacterial strains

N=C(N)NCCC[C@H](NC(=O)c1nn(CCc2cccc3ccccc23)cc1NC(=O)[C@H](CCCNC(=N)N)NC(=O)c1nn(CCc2cccc3ccccc23)cc1N)C(N)=O
MIC (Staphylococcus aureus [1]): 4 µg/mL (≈ 4.67 µM)
Ratio (Pseudomonas aeruginosa [2]): 8
TI [3]: 53.9
Activity (NIH3T3): Non-Toxic
MIC (Staphylococcus aureus [4]): 8 µg/mL (≈ 9.35 µM)
MIC (Staphylococcus aureus [5]): 8 µg/mL (≈ 9.35 µM)
MIC (Staphylococcus aureus [6]): 4 µg/mL (≈ 4.67 µM)
MIC (Pseudomonas aeruginosa [7]): 8 µg/mL (≈ 9.35 µM)
MIC (Enterococcus faecium [8]): 8 µg/mL (≈ 9.35 µM)
Ratio (Enterococcus faecium [9]): 2
MIC (Escherichia coli [10]): 32 µg/mL
MIC (Escherichia coli [11]): 32 µg/mL
MIC (Escherichia coli [12]): 32 µg/mL
MIC (Staphylococcus aureus [13]): 8 µg/mL
Activity (Escherichia coli [14]): Active
Activity (Staphylococcus aureus [15]): Active
inhibition at 32 µg/mL (RAW264.7 [16]): > 50%
inhibition at 16 µg/mL (RAW264.7 [17]): > 85%
inhibition (RAW264.7 [18]): Active
Ratio (Staphylococcus aureus [19]): 2 - 4
Ratio (Staphylococcus aureus [20]): 2 - 4
Activity (Escherichia coli [21]): Active
Activity (Staphylococcus aureus [22]): Active
inhibition (RAW264.7 [23]): Dose-dependent effect
TI [24]: 53.9

Reference: ChEMBL document CHEMBL4000163, “Pyrazole derived ultra-short antimicrobial peptidomimetics with potent anti-biofilm activity” (Eur J Med Chem, 2017)
